This is an account of results in PubChem BioAssay.

Activity calls are given as the source filed them.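 The calls were made as follows, unless noted: active = potentiation averaged over duplicate wells exceeding buffer-only control mean by more than 3 SD; inactive = the rest.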

A short description of test [1]: nonspecific flux increase, KCNQ1-free cells – parental CHO cells, counter-screen for KCNQ1 potentiator project (AID 493006;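 active = duplicate-averaged activation above buffer control mean plus 5 SD of those controls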;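 as to activation: fluorescence ratio of max minus min over baseline after K+ and Tl+ depolarization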). Conditions: parental CHO-K1 cells, FluxOR thallium flux, at 10 µM; hits give high values. The gist of the method:
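Material: untransfected host CHO-K1 cells with FluxOR thallium dye. Timing: overnight 37 °C plating, 90 min RT dye, 20 min compound. Detection: kinetic FluxOR fluorescence, 10 s baseline, 110 s after stimulus. Read-out basis: max-minus-min fluorescence over baseline, percent of buffer-to-R-L3 span. Replicates: duplicate wells per compound, percent values averaged.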
A general note: Counterscreens check selectivity or assay interference.

For test [2], the target named is Potassium voltage-gated channel subfamily KQT member 1 (Homo sapiens) (UniProt P51787). In words: enhancement of KCNQ1 channel thallium flux – FluxOR thallium flux, CHO cells, duplicates, confirmation (AID 493007).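 As to outcome: cells depolarized by a potassium plus thallium sulfate stimulus after compound.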 The following applies: KCNQ1 cell line, FluxOR thallium flux fluorescence, at 10 µM; hits give high values, % of reference activator effect, buffer zero. Put shortly:
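Test system – KCNQ1-expressing CHO cell line · Incubation – FluxOR dye loading 90 min, compound exposure 20 min, room temperature · Detection – FluxOR Tl+ flux fluorescence, 10 s baseline plus 110 s recording · Controls – buffer-only wells as 0% and R-L3 activator as 100%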

The target of test [3] is Potassium voltage-gated channel subfamily KQT member 2 (Rattus norvegicus) (UniProt O88943). In words: KCNQ2 thallium flux enhancement – KCNQ2-CHO-K1 cells, selectivity assay for KCNQ1 potentiator project (AID 493009;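 active = mean duplicate potentiation above the buffer control mean plus 5 SD of buffer wells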;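 also: assay conditions were tuned for KCNQ1 rather than KCNQ2 modulators; signal is max minus min fluorescence divided by baseline after thallium stimulus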). The following applies: FluxOR thallium flux fluorescence, at 10 µM; hits give high values, scaled: buffer 0, activator control 100.
Sequence of Potassium voltage-gated channel subfamily KQT member 2 (Rattus norvegicus) (O88943 whole entry, looked up): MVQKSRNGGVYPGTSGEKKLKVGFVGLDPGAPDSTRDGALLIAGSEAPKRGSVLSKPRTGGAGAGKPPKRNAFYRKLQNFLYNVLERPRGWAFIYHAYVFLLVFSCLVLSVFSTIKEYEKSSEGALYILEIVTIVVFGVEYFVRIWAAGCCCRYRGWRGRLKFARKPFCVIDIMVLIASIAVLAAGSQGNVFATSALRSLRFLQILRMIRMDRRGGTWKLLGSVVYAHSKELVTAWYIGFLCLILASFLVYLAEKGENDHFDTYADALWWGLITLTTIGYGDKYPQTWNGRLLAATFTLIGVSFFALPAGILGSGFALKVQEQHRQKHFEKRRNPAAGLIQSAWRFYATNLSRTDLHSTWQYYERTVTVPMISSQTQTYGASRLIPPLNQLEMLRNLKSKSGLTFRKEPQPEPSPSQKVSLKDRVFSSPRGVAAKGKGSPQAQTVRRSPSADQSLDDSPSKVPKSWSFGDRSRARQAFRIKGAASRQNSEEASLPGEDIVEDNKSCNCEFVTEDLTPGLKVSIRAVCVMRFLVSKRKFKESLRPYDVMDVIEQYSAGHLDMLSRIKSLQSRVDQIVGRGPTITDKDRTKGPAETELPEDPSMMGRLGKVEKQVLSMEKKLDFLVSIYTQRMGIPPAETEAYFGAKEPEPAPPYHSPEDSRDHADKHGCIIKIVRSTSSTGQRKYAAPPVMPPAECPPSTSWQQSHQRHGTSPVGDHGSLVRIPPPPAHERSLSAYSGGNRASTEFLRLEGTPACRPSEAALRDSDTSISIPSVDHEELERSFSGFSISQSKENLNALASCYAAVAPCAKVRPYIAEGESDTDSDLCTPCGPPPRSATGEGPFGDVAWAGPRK
The target of test [4] is Potassium voltage-gated channel subfamily KQT member 1 (Homo sapiens) (UniProt P51787). In words: KCNQ1 activators by electrophysiology – IonWorks patch clamp, KCNQ1-CHO cells, orthogonal assay for KCNQ1 potentiator project, confirmation (AID 493184;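 active = current rise at least 3 SD above the untreated control mean in each of two repeat wells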). Conditions: automated patch clamp current, at 10 µM; hits give high values. Put shortly:
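Read-out: Percent current increase versus pre-compound level | Assay system: CHO cells carrying KCNQ1 | Measured by: Automated perforated-patch electrophysiology | Medium: External bath solution at pH 7.4 | Dosing: One dose, 10 µM final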
(In patch-clamp work, channel activity is measured electrically.)

Sequence of Potassium voltage-gated channel subfamily KQT member 1 (Homo sapiens) (P51787 whole entry, looked up): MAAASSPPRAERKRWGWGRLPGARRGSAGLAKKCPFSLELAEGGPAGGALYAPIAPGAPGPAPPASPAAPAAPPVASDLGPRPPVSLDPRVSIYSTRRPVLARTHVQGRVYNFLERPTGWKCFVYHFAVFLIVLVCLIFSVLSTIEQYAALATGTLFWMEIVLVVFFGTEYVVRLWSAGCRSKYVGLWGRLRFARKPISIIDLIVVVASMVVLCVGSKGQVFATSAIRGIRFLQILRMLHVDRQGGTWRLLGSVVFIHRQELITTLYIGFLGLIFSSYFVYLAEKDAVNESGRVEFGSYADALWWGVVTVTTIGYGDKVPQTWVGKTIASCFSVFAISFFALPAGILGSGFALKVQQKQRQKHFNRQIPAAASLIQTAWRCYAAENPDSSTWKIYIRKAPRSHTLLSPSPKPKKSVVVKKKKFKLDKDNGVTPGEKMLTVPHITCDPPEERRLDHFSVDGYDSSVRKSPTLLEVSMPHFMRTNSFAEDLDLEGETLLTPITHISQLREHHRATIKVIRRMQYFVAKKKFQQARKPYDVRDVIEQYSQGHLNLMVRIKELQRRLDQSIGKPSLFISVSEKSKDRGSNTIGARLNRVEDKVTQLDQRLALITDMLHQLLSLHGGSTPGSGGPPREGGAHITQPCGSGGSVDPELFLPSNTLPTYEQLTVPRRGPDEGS

Consider `CC1CCCCN1C(=S)NC(=O)c1cccs1` (stereo not given), for which the result in test [1], in test [2], in test [3] and in test [4] was inactive.
As to `CCCc1cc2c(=O)c(-c3ccccn3)c(C)oc2cc1O`, the result in test [1], in test [2], in test [3] and in test [4] was inactive.
As to `Cc1ccc2oc(C(=O)N3CCN(c4cccc(C)n4)CC3)c(C)c2c1`, the outcome in test [1], in test [2], in test [3] and in test [4] was inactive.
Take `CC1CCN(C(=S)NC(=O)c2cccs2)CC1`: the activation in test [1] is 143% (active). In addition, the potentiation in test [2] is 28.5% (active); in test [3] it was 186% (active). The outcome in test [4] was inactive.
Taken in the same sequence, the figures for `Cc1ccc2c(c1)C1CN(C)CCC1N2C(=S)NC(=O)c1ccc(Cl)cc1Cl` (stereo not given) were 194% (active), 50% (active), 217% (active) and “inactive”.
For `CCC1(C)Cc2c(sc3nc(SC)[nH]c(=S)c23)CO1` (stereo not given), the activation in test [1] was 550% (active). The potentiation in test [2] was 194% (active); in test [3], 534% (active). Also, the result in test [4] was inactive.
On to `COc1cccc2sc(NNC(=O)C3COc4ccccc4O3)nc12` (stereo not given), for which the result in test [1], in test [2], in test [3] and in test [4] was inactive.
Turning to `COc1cc(-c2nnc(COC(=O)c3cccn3C)o2)cc(OC)c1OC`, the result in test [1], in test [2], in test [3] and in test [4] was inactive.
Turning to `Cc1cc([N+](=O)[O-])ccc1-c1ccc(C2Nc3ccccc3C(=O)N2O)o1` (stereo not given), the activation in test [1] is 174% (active). Also, the potentiation in test [2] was 18.5% (active); in test [3] it was 158% (active). In test [4], the result was inactive.
Regarding `CC(=O)NC(NC(C)=O)c1ccc(N(C)C)cc1`, the result in test [1], in test [2], in test [3] and in test [4] was inactive.
Turning to `CCSc1nnc(NS(=O)(=O)c2ccc(OC)cc2)s1`, the outcome in test [1], in test [2], in test [3] and in test [4] was inactive.
Regarding `CN(C(=O)c1cc(COc2c(F)cccc2F)on1)C1CCOC1` (stereo not given), the result in test [1], in test [2], in test [3] and in test [4] was inactive.
Consider `Nc1nc(N)c(N=Nc2ccc(C(=O)O)cc2)c(N)n1`, for which the result in test [1], in test [2], in test [3] and in test [4] was inactive.
Consider `CC(C)[N+]1(C)[C@@H]2CC[C@H]1CC(OC(=O)C(CO)c1ccccc1)C2` (stereo not given in full), for which the result in test [1], in test [2], in test [3] and in test [4] was inactive.
For `Cc1[nH]n(-c2ccccc2)c(=O)c1/C=N/N(c1ccccc1)c1ccccc1`, the outcome in test [1], in test [3] and in test [4] was inactive. In test [2], the potentiation was 47% (active).
`CCN1C(=O)/C(=C/c2ccc(OCc3ccc(C(=O)O)cc3)c(Cl)c2)NC1=S`: the activation in test [1] is 136% (active). Further, the result in test [2] and in test [4] was inactive. In test [3], the potentiation was 168% (active).
For `COc1ccc(C(=O)O/N=C(\N)c2ccccc2Cl)cc1OC`, the result in test [1], in test [2], in test [3] and in test [4] was inactive.
On to `COc1ccc(Cl)cc1NC(=O)CNc1ccc(F)cc1C`, for which the outcome in test [1], in test [2], in test [3] and in test [4] was inactive.
`Cc1c(N2C(=O)/C(=C\c3ccccc3O)SC2=S)c(=O)n(-c2ccccc2)n1C`: in test [1], the activation is 398% (active). Moreover, the figures for the potentiation in test [2] and in test [3] were 200% (active) and 392% (active), respectively. Moreover, the outcome in test [4] was inactive.
Turning to `CN(C)c1oc(-c2ccc(OCc3ccc(Cl)cc3)cc2)nc1C#N`, the outcome in test [1], in test [2], in test [3] and in test [4] was inactive.
As to `CCOC(=O)CSc1nc2ccccc2n2c(C)nnc12`, the result in test [1], in test [2], in test [3] and in test [4] was inactive.
With `CCN(CC)CC(O)Cn1c2ccccc2c2ccccc21` (stereo not given), the outcome in test [1], in test [2], in test [3] and in test [4] was inactive.
On to `C=CCN(CC=C)C(=S)NC(=O)c1ccc(C)c(Br)c1`, for which, in test [1], the activation is 779% (active). In addition, the results for the potentiation in test [2] and in test [3] were 270% (active) and 688% (active), respectively. Moreover, in test [4], the outcome was inactive.
Turning to `Cc1ncc(CN2CCC(CO)(CCc3ccccc3)CC2)s1`, the outcome in test [1], in test [2], in test [3] and in test [4] was inactive.
Turning to `Cc1ccc(S(=O)(=O)N2CCN(C(=O)CCC(=O)OCC(=O)Nc3cccc(C#N)c3)CC2)cc1`, the outcome in test [1], in test [2], in test [3] and in test [4] was inactive.
As to `S=c1nc(Cc2ccc(Cl)cc2)[nH]c2ccccc12`, the activation in test [1] is 372% (active). The potentiation in test [2] was 148% (active); in test [3], 350% (active). In addition, in test [4], the result was inactive.
Taken in the same sequence, the figures for `CC(Oc1ccc(Br)cc1)c1nc2c3ccccc3nc(=S)n2[nH]1` (stereo not given) were 227% (active), 45.5% (active), 178% (active) and “inactive”.
In the case of `Cc1cc(C)nc(N(C#N)CC(=O)c2ccccc2)n1`, the result in test [1], in test [2], in test [3] and in test [4] was inactive.
As to `CCCn1c(=S)[nH]c2ccc(C(F)(F)F)cc21`, in test [1], the activation was 158% (active). For the same compound, the result in test [2], in test [3] and in test [4] was inactive.
Turning to `Cc1ccccc1NC(=S)NC(=O)c1cc(-c2ccccc2)nc2ccccc12`, the activation in test [1] is 151% (active). Moreover, the potentiation in test [2] is 53% (active); in test [3], 158% (active). Moreover, the outcome in test [4] was inactive.
